F508del corr – correctors of CFTR F508del function in bronchial epithelial cells | 350,000 tested, 0.36% active | CFBE cells, YFP halide quenching; stimulated with forskolin plus potentiator P3; % fluorescence drop versus neutral controls | activity (quench increase), % at 7.58 µM;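 active means mean added fluorescence quench of at least 8% versus neutral control, with both replicates also reaching 8%; inconclusive means only one of the mean or replicate conditions met; inactive means mean below 8% and not both replicates reaching 8%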;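 further: cells transiently co-express mutant CFTR-F508del with the halide-sensitive YFP; corrector assay measuring rescue of mutant channel to the surface after 24 h compound exposure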
DENV2 CPE – protects cells from dengue virus 2 cytopathic effect. DENV2-infected cells, cytopathic effect rescue, plate reader. CPE inhibition, % at 9.99 µM. 350,000 tested, 1.7% active. AID 651640; in the data active means CPE inhibition above about 20%, passing the limit was not always enough; inconclusive means no clear call, values can overlap the other calls; tested in BHK-21 cells
Xi reactivation – activators of X-chromosome reactivation in mouse fibroblasts; XiGFP mouse fibroblasts, % GFP-positive cells imaging, 3 d; cells co-treated with 5-aza-dC sensitizer; scaled so ellipticine positive control = 100%; activation, % at 7.58 µM; 360,000 tested, 0.055% active;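 active means mean normalized replicate activation at least 10% and every replicate at or above 10%; inconclusive means only one of the two criteria met; inactive means mean below 10% and not all replicates reach 10%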
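System: XiGFP fibroblasts, SV40-immortalized. Medium: DMEM plus 5-aza-dC sensitizer. Doses: single point. Timing: 3 d treatment, 15 min room-temperature fixation. Control set: ellipticine 6 µM.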
Cneo AK release – causes C. neoformans cell lysis; adenylate kinase release luminescence, 4 h; normalised: neutral wells 0, clomiphene wells 100; AID 651654; lysis activity, % at 15 µM; 360,000 tested, 0.2% active;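 active means mean lysis activity across replicates of at least 80%, whatever share of replicates individually reach that level; inactive means mean lysis activity below 80%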
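Material: C. neoformans cells; Schedule: 4 h static compound exposure, 37 °C, read 1 h post-reagent; Measured by: adenylate kinase release luminescence; Read-out: signal increase indicating cell lysis; Controls: Clomiphene as positive lysis control.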
FN deposit inh – fibronectin deposition inhibition. 350,000 tested, 0.086% active. AH1F fibroblasts, Alexa488-fibronectin deposition fluorescence, overnight. inhibition, % at 12.6 µM;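 active means mean inhibition across replicates of 30% or more, regardless of how many single replicates reach that level; inconclusive means mean under 30% yet at least half of replicates reach 30%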
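Test system: AH1F fibroblast monolayer depositing Alexa488-labelled fibronectin into matrix. Input: 10000 cells per well. Technique: fluorescence, ex 485 nm, em 525 nm. Buffer or medium: DMEM plus 2% serum, read in PBS. Timing: 1 h cell adhesion before compound, then overnight fibronectin incubation. Compound: single dose, pinned. Read-out basis: inhibition from reduced deposited-fibronectin fluorescence.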
PGC1a acetyl inh – PGC1a acetylation modulation, inhibitor mode; 350,000 tested, 0.17% active; U2OS PGC1a acetylation, AlphaScreen anti-acetyl-lysine; with virally co-expressed GCN5 acetyltransferase; AID 651687; inhibition, % at 15.6 µM;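 active means every replicate shows inhibition of at least 40%; inconclusive means mean inhibition at least 40% but some replicate below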
Each line names hits and unclear results; the compound was inactive in the other large screens; ! = a repeat was not active. Shown are actives, neighbours in structure and some others; about 1.9% of the full set was active somewhere.

CCCNC(=O)Nc1ccc2c(c1)C(=O)N(C)C[C@H](OC)[C@H](C)CN(C(=O)C1CC1)[C@@H](C)CO2	none
C[C@@H]1CN([C@H](C)CO)C(=O)c2cc(NC(=O)CCN3CCOCC3)ccc2O[C@H]1CN(C)S(=O)(=O)c1cn(C)cn1	none
CCn1cc(/C=C(\NC(=O)c2ccccc2OC)C(=O)NCCN2CCOCC2)c2ccccc21	DENV2 CPE 22 (no result: PGC1a acetyl inh)
COc1ccc(C2=CC(=O)C[C@H](c3ccc(OC)cc3)C2)cc1	none
CCOc1cc(N2CCOCC2)c(OCC)cc1NC(=O)[C@H](C)NC(=O)c1ccco1	DENV2 CPE 37 (no result: PGC1a acetyl inh)
Cc1cccc(C)c1NC(=O)C(C1CC1)n1c(-c2ccc(=O)[nH]c2)nc2ccccc21 (configuration not stated)	none (no result: Cneo AK release, PGC1a acetyl inh)
COc1cc(/C=C(/C#N)C(=O)NCc2ccccc2)cc(OC)c1OC	DENV2 CPE 67
O=C(NC(=S)NNC(=O)c1ccccc1O)c1ccccc1	none (no result: PGC1a acetyl inh)
Cc1ccc(NS(=O)(=O)c2ccc(-c3cnc(C4CC4)o3)cc2)c(C)c1	none (no result: PGC1a acetyl inh)
COc1ccc2c3c(n(C)c2c1)[C@@H](CO)N(C(=O)c1cccc(F)c1)CC31CN(C(=O)c2cccc(F)c2)C1	DENV2 CPE 34.2 (no result: Cneo AK release)
COc1ccc(-c2cc(C#N)nc(NN)n2)cc1	DENV2 CPE 47
C[C@H](CO)N1C[C@H](C)[C@@H](CN(C)C(=O)c2ccc3c(c2)OCO3)Oc2ncc(C3=CCCC3)cc2C1=O	none (no result: FN deposit inh)
CC(=O)Nc1sc2c(c1-c1nc3ccccc3s1)CN(C(C)C)CC2	F508del corr 24, PGC1a acetyl inh 52
COc1ccc(-c2cnc3c(c2)C(=O)N([C@@H](C)CO)C[C@@H](C)[C@@H](CN(C)S(C)(=O)=O)O3)cc1	Cneo AK release 93.5
CO[C@H](CN(C)Cc1cc(F)ccc1F)[C@@H](C)CN([C@@H](C)CO)S(=O)(=O)c1ccc(F)cc1	DENV2 CPE 103, Cneo AK release 91
COc1ccccc1N1CCN(C(=O)c2cn(Cc3ccccc3)nc2-c2cccnc2)CC1	none
Cn1nc(C(=O)Nc2ccc(-n3cnnn3)cc2)c2ccccc2c1=O	none
Cc1ccc(CNC(=O)CS(=O)(=O)Cc2nc(-c3ccccc3F)oc2C)cc1	none
C[C@H](CO)N1C[C@H](C)[C@@H](CN(C)S(=O)(=O)c2ccccc2)OCCCC[C@H](C)Oc2ccc(NC(=O)Nc3ccc4c(c3)OCO4)cc2C1=O	DENV2 CPE 29
C[C@H]1CCCCO[C@H](CN(C)Cc2ccc3c(c2)OCO3)[C@@H](C)CN([C@@H](C)CO)C(=O)c2cc(NS(=O)(=O)c3cccs3)ccc2O1	DENV2 CPE 41.0! (no result: FN deposit inh)
c1ccc(-c2cn(CC3CCCCC3)nn2)cc1	none
CN(C)CCCNC(CC(=O)Nc1cccc([N+](=O)[O-])c1)C(=O)O (configuration not stated)	DENV2 CPE 48.1
CC(=O)Nc1ccc(NC(=O)COc2cccc3c2OC(C)(C)C3)cc1	F508del corr 11.2
C[C@H](CO)N1C[C@H](C)[C@@H](CN(C)S(=O)(=O)c2ccc(Cl)cc2)OCCCC[C@H](C)Oc2ccc(NC(=O)Nc3ccc(C(F)(F)F)cc3)cc2C1=O	DENV2 CPE 36
CCC(C)c1nc2ccsc2c(N2CCOC2=O)c1-c1ccccc1 (configuration not stated)	Xi reactivation 19
COCCNC(=O)C[C@H]1C[C@@H]2c3cc(NC(=O)C4CCC4)ccc3O[C@@H]2[C@H](CO)O1	Cneo AK release 103 (no result: DENV2 CPE, FN deposit inh)
CCCCn1nc(C(=O)Nc2ccc3c(c2)OCO3)c2ccccc2c1=O	DENV2 CPE 36
Cc1ccc(C(=O)NCC(=O)NCC(c2cccs2)N2CCOCC2)cc1C (configuration not stated)	DENV2 CPE 93
COc1ccc(S(=O)(=O)Nc2ccc3c(c2)C(=O)N([C@@H](C)CO)C[C@@H](C)[C@H](CN(C)Cc2ccc(Oc4ccccc4)cc2)O3)cc1	F508del corr 10 (no result: FN deposit inh)
COc1ccc(N=C2S/C(=C\c3ccc(OCC(=O)O)cc3)C(=O)N2CCc2c[nH]c3ccccc23)cc1	none (no result: Cneo AK release, FN deposit inh)
Cc1ccc(S(=O)(=O)Nc2cccc(C(=O)NCCCn3ccnc3)c2)cc1F	DENV2 CPE 54 (no result: Cneo AK release, PGC1a acetyl inh)
COc1ccc(-c2oc3ccc(N4CCOCC4)cc3c2C#CCO)cc1	none
O=C(C[C@H]1CC[C@H]2[C@@H](COC[C@H](O)CN2C(=O)Nc2ccc3c(c2)OCO3)O1)N1CCN(c2ccccc2)CC1	Cneo AK release 90.9
CO[C@H]1CN(C)C(=O)c2cc(NC(=O)C3CCC3)ccc2OC[C@@H](C)N(C(=O)CN(C)C)C[C@@H]1C	none
COc1ccc(S(=O)(=O)N[C@H]2C=C[C@H](CC(=O)N3CCc4ccccc4C3)O[C@@H]2CO)cc1	none
C[C@@H]1CCCCO[C@@H](CN(C)C(=O)Nc2ccc3c(c2)OCO3)[C@H](C)CN([C@H](C)CO)C(=O)c2cc(NC(=O)Nc3cccc4ccccc34)ccc2O1	none (no result: Cneo AK release)
CCCC(=O)Nc1ccc2c(c1)C(=O)N(C)[C@H]1CC[C@H](CC(=O)NCCCN(C)C)O[C@H]1CO2	DENV2 CPE 48.8
C[C@@H]1CN([C@@H](C)CO)C(=O)c2cc(NC(=O)c3ccncc3)ccc2O[C@@H]1CN(C)S(=O)(=O)c1cccs1	none
CN1C(=O)c2cc(NC(=O)c3ccccc3Cl)ccc2OC[C@@H]2O[C@@H](CC(=O)NCC(F)(F)F)CC[C@@H]21	none (no result: F508del corr, Xi reactivation, FN deposit inh, PGC1a acetyl inh)
C[C@H]1CN([C@@H](C)CO)C(=O)c2cc(-c3ccc(F)cc3)cnc2O[C@@H]1CN(C)CC1CCCCC1	Cneo AK release 90.0
O=C(C[C@H]1C[C@H]2c3cc(NC(=O)Cc4ccncc4)ccc3O[C@H]2[C@@H](CO)O1)NCc1ccccn1	none (no result: FN deposit inh)
